For experiment [1], the species on record is Cavia porcellus. The experiment is described as follows: Positive inotropic activity in isolated left guinea pig atria. The class given is functional. To be noted: read-out: ED50 (the source's name). The method, boiled down: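 Isolated guinea pig left atria were paced electrically with square-wave pulses (2.5 Hz, 5 ms, voltage 50% above threshold) and stretched to 0.5 g resting tension. The bath was Krebs–Henseleit at 32 °C, gassed with 95% O2/5% CO2. An isoprenaline dose–response curve was run first to test each preparation. The ED50 (mol/L, dose giving 50% of maximum effect) was derived by the Ariens–Van Rossum method.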

Experiment [2] is filed under the species Cavia porcellus. As to the kind of experiment: Maximum response compared to maximum response to isoprenaline. The class given is functional. The method, boiled down: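 Electrically paced isolated guinea pig left atria (2.5 Hz, 5 ms pulses, 50% above threshold) were held in Krebs–Henseleit at 32 °C under 95% O2/5% CO2 and 0.5 g resting tension. Intrinsic activity is the compound's maximal inotropic response divided by the isoprenaline maximum, with isoprenaline set to 1. The number of experiments is given per value.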

With `Cl.Nc1cc2ccccc2nc1O`, the EC50 in the experiment filed under Cavia porcellus [1] was above 77 µM. In addition, in the experiment listed under Cavia porcellus [2], the Intrinsic activity is reported as 0.2.

Turning to `Cl.Oc1ccc2c(-c3ccncc3)ccc(O)c2n1`, in the experiment filed under Cavia porcellus [1], the EC50 came to 20 µM. The same compound yielded an Intrinsic activity in the experiment filed under Cavia porcellus [2] of 0.24.

Regarding `COc1ccc(-c2ccncc2)c2ccc(O)nc12.Cl`, in the experiment listed under Cavia porcellus [1], the EC50 is 35 µM. In addition, in the experiment filed under Cavia porcellus [2], the Intrinsic activity is listed as 0.75.

For the compound `Br.Oc1ccc2c(-c3cccnc3)ccc(O)c2n1`, in the experiment filed under Cavia porcellus [1], the EC50 is 6.75 µM. The compound further had an Intrinsic activity in the experiment listed under Cavia porcellus [2] of 0.62.

Take `COc1cccc2c(-c3ccncc3)cc(O)nc12.Cl`: the EC50 in the experiment listed under Cavia porcellus [1] turned out to be 38 µM. Moreover, in the experiment filed under Cavia porcellus [2], the Intrinsic activity is recorded as 0.45.

For the compound `Cl.Oc1cc(-c2ccncc2)c2cccc(O)c2n1`, in the experiment listed under Cavia porcellus [1], the EC50 was determined as 22 µM. In the experiment listed under Cavia porcellus [2], this compound had an Intrinsic activity of 0.55.

Take `COc1ccc(-c2cccnc2)c2ccc(O)nc12.Cl`: in the experiment listed under Cavia porcellus [1], the EC50 came to 5.75 µM. For the same compound, the Intrinsic activity in the experiment listed under Cavia porcellus [2] came to 0.79.

For the compound `COc1ccc(N)c2ccc(O)nc12.Cl`, the EC50 in the experiment filed under Cavia porcellus [1] was found to be 235 µM. In the experiment filed under Cavia porcellus [2], the Intrinsic activity amounted to 0.23.

For `COc1ccc(-c2cccnc2)c2c1NC(=O)CC2`, in the experiment listed under Cavia porcellus [1], the EC50 turned out to be 12 µM. The same compound came in with an Intrinsic activity in the experiment filed under Cavia porcellus [2] of 0.56.

Turning to `Oc1nc2ccccc2cc1-c1cccnc1`, in the experiment filed under Cavia porcellus [1], the EC50 was 300 µM. For the same compound, in the experiment listed under Cavia porcellus [2], the Intrinsic activity worked out at 0.08.

Take `COc1ccc(-c2cccnc2)cc1NC(=O)CC(C)=O`: the EC50 in the experiment listed under Cavia porcellus [1] is 8.3 µM. Also, the Intrinsic activity in the experiment filed under Cavia porcellus [2] was determined as 0.51.

For the compound `COc1ccc(-c2ccccn2)c2c1NC(=O)CC2`, the EC50 in the experiment filed under Cavia porcellus [1] was 22 µM. The compound further returned an Intrinsic activity in the experiment listed under Cavia porcellus [2] of 0.44.

Take `Oc1ccc2c(-c3cccnc3)cccc2n1`: the EC50 in the experiment filed under Cavia porcellus [1] is 1.3 µM. The compound further showed an Intrinsic activity in the experiment listed under Cavia porcellus [2] of 0.83.

For `COc1ccc(-c2ccncc2)c2c1NC(=O)CC2`, the EC50 in the experiment listed under Cavia porcellus [1] amounted to 31 µM. Also, the Intrinsic activity in the experiment listed under Cavia porcellus [2] was 0.75.

Consider `COc1ccc(-c2ccccn2)c2ccc(O)nc12`, for which, in the experiment filed under Cavia porcellus [1], the EC50 was determined as 34.5 µM. The same compound came in with an Intrinsic activity in the experiment filed under Cavia porcellus [2] of 0.62.

Compound `CCO/C=C\C(=O)Nc1cc(-c2cccnc2)ccc1Cl` had an Intrinsic activity in the experiment listed under Cavia porcellus [2] of 0.28.

On to `CCO/C=C\C(=O)Nc1cccc(-c2cccnc2)c1`, for which the Intrinsic activity in the experiment listed under Cavia porcellus [2] was 0.42.

Take `CCO/C=C\C(=O)Nc1cccc(-c2ccccn2)c1`: the Intrinsic activity in the experiment filed under Cavia porcellus [2] turned out to be 0.33.

In turn, `CCO/C=C\C(=O)Nc1cc(-c2cccnc2)ccc1OC` came in with an Intrinsic activity in the experiment listed under Cavia porcellus [2] of 0.54.

On to `CC(C)NCC(O)c1ccc(O)c(O)c1` (centres undefined) [ISOPROTERENOL], for which, in the experiment filed under Cavia porcellus [2], the Intrinsic activity stood at 1.

Take `Cc1[nH]c(=O)c(C#N)cc1-c1ccncc1` [MILRINONE]: the EC50 in the experiment listed under Cavia porcellus [1] came to 14 µM. In addition, in the experiment filed under Cavia porcellus [2], the Intrinsic activity was 0.67.

For `COc1cc([S+](C)[O-])ccc1-c1nc2cccnc2[nH]1` (centres undefined) [SULMAZOLE], the EC50 in the experiment filed under Cavia porcellus [1] turned out to be 12 µM. In the experiment listed under Cavia porcellus [2], the Intrinsic activity worked out at 0.85.

The values are drawn from ChEMBL document CHEMBL1123378, “Cardiotonic agents. 1. Synthesis and structure-activity relationships in a new class of 3-, 4-, and 5-pyridyl-2(1H)-quinolone derivatives” (1986).
